Test results published in ChEMBL document CHEMBL1250528 (J Med Chem, 2010).
Each block holds one compound with its values, some of them ahead of it.

Assays:
[1] = Permeability of the compound in human Caco-2 cells; assay type: ADME, cell-based; conditions: read-out: permeability
[2] = AUC (0 to 24 hrs) in Sprague-Dawley rat at 2.5 mg/kg, iv and 10 mg/kg, po; assay type: ADME, organism-based; conditions: plasma
Summary of the method: (§1)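 Male Sprague-Dawley rats (250-300 g), fasted overnight. IV bolus 2.5 mg/kg in 25% NMP/33% PEG 400/9% PG/33% water; oral gavage 10 mg/kg in PEG 400. Blood sampled at 0.05 (iv only), 0.25, 0.5, 1, 3, 6, 8 and 24 h post dose; composite profile. Plasma stored at -20 °C, then analysed by LC/MS/MS.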

Hepatocyte [3] = experiment: Metabolic stability in human hepatocytes assessed as metabolic rate per million cells; assay type: ADME, cell-based
[4] = Metabolic stability in mouse liver microsomes assessed as metabolic rate; assay type: ADME, Microsome
[5] = Mean residence time in BALB/c mouse at 5 mg/kg, iv and 10 mg/kg, po; assay type: ADME, organism-based; conditions: in vivo
Summary of the method: (§2)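 Male BALB/c mice (20-25 g), fasted overnight. IV bolus 5 mg/kg in 20% NMP/35% PEG 400/10% PG/35% water; oral gavage 10 mg/kg in PEG 400. Retro-orbital blood at 0.05 (iv only), 0.25, 0.5, 1, 3, 6, 8 and 24 h; three mice per time point, giving a composite profile. Plasma analysed by LC/MS/MS.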

[6] = Clearance in BALB/c mouse at 5 mg/kg, iv and 10 mg/kg, po; assay type: ADME, organism-based; conditions: in vivo; summary of the method: as §2
[7] = Mean residence time in Sprague-Dawley rat at 2.5 mg/kg, iv and 10 mg/kg, po; assay type: ADME, organism-based; conditions: in vivo; summary of the method: as §1
[8] = Tmax in Sprague-Dawley rat at 2.5 mg/kg, iv and 10 mg/kg, po; assay type: ADME, organism-based; conditions: in vivo; summary of the method: as §1
[9] = Oral bioavailability in BALB/c mouse at 10 mg/kg; assay type: ADME, organism-based; conditions: in vivo; summary of the method: as §2
[10] = Oral bioavailability in Sprague-Dawley rat at 10 mg/kg; assay type: ADME, organism-based; conditions: in vivo; summary of the method: as §1
Liver microsomes [11] = experiment: Metabolic stability in rat liver microsomes assessed as metabolic rate; assay type: ADME, Microsome
[12] = Metabolic stability in mouse hepatocytes assessed as metabolic rate per million cells; assay type: ADME, cell-based, Hepatocyte
[13] = Volume of distribution at steady state in Sprague-Dawley rat at 2.5 mg/kg, iv and 10 mg/kg, po; assay type: ADME, organism-based; conditions: in vivo, read-out: Vdss; summary of the method: as §1
[14] = Half life in Sprague-Dawley rat at 2.5 mg/kg, iv and 10 mg/kg, po; assay type: ADME, organism-based; conditions: in vivo; summary of the method: as §1
[15] = AUC (0 to 8 hrs) in BALB/c mouse at 5 mg/kg, iv and 10 mg/kg, po; assay type: ADME, organism-based; conditions: plasma; summary of the method: as §2
Hepatocyte [16] = experiment: Metabolic stability in rat hepatocytes assessed as metabolic rate per million cells; assay type: ADME, cell-based
Liver microsomes [17] = experiment: Metabolic stability in human liver microsomes assessed as metabolic rate; assay type: ADME, Microsome
[18] = Tmax in BALB/c mouse at 5 mg/kg, iv and 10 mg/kg, po; assay type: ADME, organism-based; conditions: in vivo; summary of the method: as §2
[19] = Volume of distribution at steady state in BALB/c mouse at 5 mg/kg, iv and 10 mg/kg, po; assay type: ADME, organism-based; conditions: in vivo, read-out: Vdss; summary of the method: as §2
[20] = Half life in BALB/c mouse at 5 mg/kg, iv and 10 mg/kg, po; assay type: ADME, organism-based; conditions: in vivo; summary of the method: as §2
[21] = Clearance in Sprague-Dawley rat at 2.5 mg/kg, iv and 10 mg/kg, po; assay type: ADME, organism-based; conditions: in vivo; summary of the method: as §1
[22] = Cmax in Sprague-Dawley rat at 2.5 mg/kg, iv and 10 mg/kg, po; assay type: ADME, organism-based; conditions: in vivo; summary of the method: as §1
[23] = Cmax in BALB/c mouse at 5 mg/kg, iv and 10 mg/kg, po; assay type: ADME, organism-based; conditions: in vivo; summary of the method: as §2

Papp [1]: 0.5 ×10⁻⁶ cm/s
SMILES: CCNC(=O)c1cn2ncnc(Nc3cc(C(=O)NOC)ccc3C)c2c1C

AUC(0-t) [2]: 45.4 µM·h
Stability (Hepatocyte [3]): 0.015 nmol/min/million cells
Stability [4]: 0.011 nmol/min/mg
MRT [5]: 3.3 h
clearance [6]: 4.4 mL/min/kg
MRT [7]: 3.4 h
Tmax [8]: 1.5 h
bioavailability [9]: 90%
bioavailability [10]: 60%
Stability (Liver microsomes [11]): 0.008 nmol/min/mg
Stability [12]: 0.006 nmol/min/million cells
Vd [13]: 1.1 L/kg
half-life [14]: 4 h
AUC(0-t) [15]: 75.5 µM·h
Stability (Hepatocyte [16]): 0.015 nmol/min/million cells
Papp [1]: 9.1 ×10⁻⁶ cm/s
Stability (Liver microsomes [17]): 0.013 nmol/min/mg
Tmax [18]: 1 h
Vd [19]: 0.9 L/kg
half-life [20]: 2.6 h
clearance [21]: 5.4 mL/min/kg
Cmax [22]: 7 µM
Cmax [23]: 15.3 µM
SMILES: CCCNC(=O)c1cn2ncnc(Nc3cc(C(=O)NC4CC4)ccc3C)c2c1C [BMS-582949]
